According to ChEMBL document CHEMBL1932969, “Acyl derivatives of boswellic acids as inhibitors of NF-κB and STATs” (Bioorg Med Chem Lett, 2012):
Activity calls are given as the source filed them. The rule behind the calls is not given here.

How the values were obtained:
HL-60 [1] = assay: Induction of apoptosis in p53-deficient human HL60 cells assessed as DNA fragmentation at 50 uM after 6 hrs by agarose gel electrophoresis; type: functional, cell-based
Procedure, shortened: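 2 × 10⁶ HL-60 cells treated with derivatives at 50 µM for 6 h, then scored for an apoptotic DNA ladder of 180–200 bp fragments or multiples. The positive control is 4 µM camptothecin for 6 h.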

HEp-2 = assay: Anticancer activity against human Hep2 cells assessed as growth inhibition at 50 uM after 48 hrs by SRB assay; type: functional; conditions: HEp-2, 48 h, read-out: GI
Procedure, shortened: (§1)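 Cells exposed to test compounds at 50 µM for 48 h. Read-out is percent growth inhibition, with SEM given. 5-Fluorouracil and adriamycin serve as reference agents.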

HL-60 [2] = assay: Induction of autophagy in p53-deficient human HL60 cells at 50 uM after 6 hrs by acridine orange staining; type: functional, cell-based
Procedure, shortened: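 Autophagy scored by flow cytometry of HL-60 cells stained with acridine orange after 6 h exposure.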

HL-60 [3] = assay: Inhibition of STAT3alpha protein expression in p53-deficient human HL60 cells at 20 to 50 uM after 6 hrs by Western blot analysis; type: cell-based
HL-60 [4] = assay: Inhibition of STAT3beta protein expression in p53-deficient human HL60 cells at 20 to 50 uM after 6 hrs by Western blot analysis; type: cell-based
[5] = biological target: Transcription factor p65 (Homo sapiens) (UniProt Q04206); assay: Inhibition of NF-kappaB p65 subunit protein expression in p53-deficient human HL60 cells at 50 uM after 6 hrs by Western blot analysis; type: cell-based; conditions: HL-60
Procedure, shortened: (§2)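 HL-60 cells treated with or without compound (20 and 50 µM) for 6 h. Total cell lysates (70 µg protein) are run on 10% SDS–PAGE and immunoblotted for NF-κB p50 and p65.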

[6] = biological target: T1, Signal transducer and activator of transcription 6 (Homo sapiens) (UniProt P42226); assay: Inhibition of STAT6 protein expression in p53-deficient human HL60 cells at 20 to 50 uM after 6 hrs by Western blot analysis; type: cell-based; conditions: HL-60
T1 sequence (whole entry): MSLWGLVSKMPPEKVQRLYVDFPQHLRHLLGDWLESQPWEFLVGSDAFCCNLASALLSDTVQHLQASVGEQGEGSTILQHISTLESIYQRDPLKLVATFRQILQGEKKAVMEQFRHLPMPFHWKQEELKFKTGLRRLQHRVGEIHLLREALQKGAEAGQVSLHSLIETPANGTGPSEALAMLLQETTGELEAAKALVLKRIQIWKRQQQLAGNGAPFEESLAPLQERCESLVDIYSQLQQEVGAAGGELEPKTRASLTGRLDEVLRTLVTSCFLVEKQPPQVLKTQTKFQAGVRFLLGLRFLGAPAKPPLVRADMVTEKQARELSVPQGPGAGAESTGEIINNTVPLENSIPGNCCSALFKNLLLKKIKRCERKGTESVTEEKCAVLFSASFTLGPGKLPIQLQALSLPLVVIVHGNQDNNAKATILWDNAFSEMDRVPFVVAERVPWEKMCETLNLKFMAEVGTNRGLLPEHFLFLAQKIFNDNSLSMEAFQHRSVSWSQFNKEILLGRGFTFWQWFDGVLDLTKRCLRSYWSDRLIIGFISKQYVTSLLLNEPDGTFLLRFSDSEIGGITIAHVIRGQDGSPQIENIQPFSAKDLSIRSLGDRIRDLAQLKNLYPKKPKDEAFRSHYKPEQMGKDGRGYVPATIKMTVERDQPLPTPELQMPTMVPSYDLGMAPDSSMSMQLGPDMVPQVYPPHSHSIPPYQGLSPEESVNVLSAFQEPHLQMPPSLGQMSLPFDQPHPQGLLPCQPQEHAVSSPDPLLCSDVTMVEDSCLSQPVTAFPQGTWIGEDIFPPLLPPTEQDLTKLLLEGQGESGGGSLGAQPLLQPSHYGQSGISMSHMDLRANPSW

PC-3 = assay: Anticancer activity against human PC3 cells assessed as growth inhibition at 50 uM after 48 hrs by SRB assay; type: functional; conditions: PC-3, 48 h, read-out: GI; procedure, shortened: as §1
COLO 205 = assay: Anticancer activity against human COLO205 cells assessed as growth inhibition at 50 uM after 48 hrs by SRB assay; type: functional; conditions: COLO 205, 48 h, read-out: GI; procedure, shortened: as §1
[7] = biological target: T2, Signal transducer and activator of transcription 5A (Homo sapiens) (UniProt P42229); assay: Inhibition of STAT5 protein expression in p53-deficient human HL60 cells at 20 to 50 uM after 6 hrs by Western blot analysis; type: cell-based; conditions: HL-60
T2 sequence (whole entry): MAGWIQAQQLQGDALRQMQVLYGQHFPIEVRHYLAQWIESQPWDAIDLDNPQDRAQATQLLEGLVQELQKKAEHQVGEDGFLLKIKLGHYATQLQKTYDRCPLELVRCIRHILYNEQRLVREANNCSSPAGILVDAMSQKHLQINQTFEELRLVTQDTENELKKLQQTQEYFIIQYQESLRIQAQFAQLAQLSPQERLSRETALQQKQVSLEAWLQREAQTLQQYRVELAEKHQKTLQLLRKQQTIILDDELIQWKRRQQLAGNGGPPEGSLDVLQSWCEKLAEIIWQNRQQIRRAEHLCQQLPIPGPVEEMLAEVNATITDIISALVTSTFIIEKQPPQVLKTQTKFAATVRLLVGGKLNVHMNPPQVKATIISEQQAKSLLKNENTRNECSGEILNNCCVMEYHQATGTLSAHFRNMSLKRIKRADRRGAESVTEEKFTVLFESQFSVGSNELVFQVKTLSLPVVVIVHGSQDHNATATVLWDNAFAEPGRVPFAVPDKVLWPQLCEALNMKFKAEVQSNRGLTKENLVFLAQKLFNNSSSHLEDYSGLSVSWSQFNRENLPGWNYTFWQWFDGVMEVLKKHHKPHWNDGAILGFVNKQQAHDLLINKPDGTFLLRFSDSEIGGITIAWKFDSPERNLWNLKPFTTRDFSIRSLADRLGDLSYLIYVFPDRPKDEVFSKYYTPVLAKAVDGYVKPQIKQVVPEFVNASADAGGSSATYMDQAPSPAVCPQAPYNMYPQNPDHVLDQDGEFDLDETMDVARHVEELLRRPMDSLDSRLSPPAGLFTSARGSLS

HL-60 [8] = assay: Induction of apoptosis in p53-deficient human HL60 cells assessed as post-apoptotic cells at 50 uM after 6 hrs by FITC-conjugated annexinV/PI-based flow cytometric analysis (reference value: 1 %); type: functional
Procedure, shortened: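 HL-60 cells incubated with each analog at 50 µM for 6 h, stained with annexin V-FITC/propidium iodide and analysed by flow cytometry. Lower right quadrant is apoptotic, upper right post-apoptotic, upper left necrotic. Three experiments, with representative dot plots shown.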

HL-60 [9] = assay: Inhibition of NF-kappaB p50 subunit protein expression in p53-deficient human HL60 cells at 50 uM after 6 hrs by Western blot analysis; type: cell-based; procedure, shortened: as §2
[10] = Cytotoxicity against human HGF cells after 48 hrs by MTT assay; type: cell-based
Procedure, shortened: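 Cell proliferation measured by MTT. Cells are incubated with each analog for 48 h at the indicated concentrations, then MTT reduction is read as an index of viability. OD of the untreated control is taken as 100% viability, and IC50 is derived from this.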

Transcription factor p65 (Homo sapiens), sequence (Q04206 whole entry): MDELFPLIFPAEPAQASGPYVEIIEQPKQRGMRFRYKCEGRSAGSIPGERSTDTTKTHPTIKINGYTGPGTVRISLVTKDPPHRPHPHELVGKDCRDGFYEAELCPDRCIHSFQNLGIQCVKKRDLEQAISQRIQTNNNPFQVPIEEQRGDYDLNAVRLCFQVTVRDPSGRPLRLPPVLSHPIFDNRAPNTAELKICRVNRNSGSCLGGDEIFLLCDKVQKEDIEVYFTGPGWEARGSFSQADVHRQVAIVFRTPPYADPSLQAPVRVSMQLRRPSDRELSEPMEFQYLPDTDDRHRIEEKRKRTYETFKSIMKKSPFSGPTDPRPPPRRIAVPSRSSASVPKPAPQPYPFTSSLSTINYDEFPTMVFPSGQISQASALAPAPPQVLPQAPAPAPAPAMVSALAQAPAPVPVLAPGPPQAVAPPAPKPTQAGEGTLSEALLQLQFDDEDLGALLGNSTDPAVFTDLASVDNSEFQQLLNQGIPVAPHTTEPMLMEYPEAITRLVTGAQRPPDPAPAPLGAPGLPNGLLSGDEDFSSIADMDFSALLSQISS

CCCC(=O)O[C@@H]1CC[C@@]2(C)[C@@H](CC[C@]3(C)[C@@H]2C(=O)C=C2[C@@H]4[C@@H](C)[C@H](C)CC[C@]4(C)CC[C@]23C)[C@@]1(C)C(=O)O
Activity (HL-60 [1]): Active | inhibition of growth at 50 µM (HEp-2): 98% | Activity (HL-60 [2]): inactive | inhibition (HL-60 [3]): Active | inhibition (HL-60 [4]): Active | inhibition [5]: 90% | inhibition [6]: Active | inhibition of growth at 50 µM (PC-3): 96% | inhibition of growth at 50 µM (COLO 205): 94% | inhibition [7]: Active | Activity (HL-60 [8]): 48% | inhibition (HL-60 [9]): Active | IC50 [10]: 80 µM
